ChEMBL document CHEMBL2384986, “Re-evolution of the 2-phenylquinolines: ligand-based design, synthesis, and biological evaluation of a potent new class of Staphylococcus aureus NorA efflux pump inhibitors to combat antimicrobial resistance” (J Med Chem, 2013)
Calls of active or inactive are those of the source. The rule behind the calls is not given here.

Columns and labels:
[1] = molecular target: T1, Quinolone resistance protein NorA (Staphylococcus aureus) (UniProt P0A0J7); assay: Inhibition of NorA in Staphylococcus aureus 1199B harboring grlA A116E mutant assessed as inhibition of ethidium bromide efflux at 50 uM measured for 5 mins by fluorometric analysis relative to control
T1 sequence (whole entry): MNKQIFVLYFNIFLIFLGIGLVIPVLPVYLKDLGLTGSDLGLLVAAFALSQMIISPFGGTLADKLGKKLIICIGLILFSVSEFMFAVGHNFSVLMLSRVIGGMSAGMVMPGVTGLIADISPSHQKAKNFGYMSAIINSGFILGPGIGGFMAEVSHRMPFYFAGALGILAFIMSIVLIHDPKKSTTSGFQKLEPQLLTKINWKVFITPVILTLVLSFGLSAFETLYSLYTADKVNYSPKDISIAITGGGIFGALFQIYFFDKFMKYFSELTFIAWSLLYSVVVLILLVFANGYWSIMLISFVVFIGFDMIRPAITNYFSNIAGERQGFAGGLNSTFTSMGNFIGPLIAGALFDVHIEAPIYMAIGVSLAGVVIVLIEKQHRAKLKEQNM
Procedure, shortened: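 EtBr loss from SA-1199B (norA overexpressing, GrlA A116E) measured fluorometrically with inhibitor at 50 μM, compared with no-inhibitor control. Read-out is mean total efflux over a 5 min time course, expressed as percent reduction in efflux. Usually run in duplicate.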

Staphylococcus aureus [2] = assay: Antibacterial activity against Staphylococcus aureus 1199 harboring wild type norA assessed as growth inhibition by microdilution method
Staphylococcus aureus [3] = assay: Antibacterial activity against wild type Staphylococcus aureus ATCC 25923 assessed as growth inhibition by microdilution method; type: functional
Procedure, shortened: (§1)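 Broth microdilution MIC determination following CLSI guidelines. Strains: wild-type ATCC 25923 and SA-K1902 (norA−). Intrinsic activity was tested up to a top concentration of 100 μg/mL.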

Staphylococcus aureus [4] = assay: Antibacterial activity against norA-deficient Staphylococcus aureus K1902 assessed as growth inhibition by microdilution method; type: functional; procedure, shortened: as §1
Staphylococcus aureus [5] = assay: Reduction of ciprofloxacin MIC in norA-deficient Staphylococcus aureus K1902 at 0.78 to 100 ug/mL; type: functional, organism-based
Procedure, shortened: (§2)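 Ciprofloxacin MIC determined by CLSI broth microdilution, alone and combined with scalar dilutions of freshly prepared test compound; checkerboard combination format. Strains: ATCC 25923 (wild type), SA-1199 (norA wt), SA-1199B (norA overexpressing, GrlA A116E), SA-K2378 (norA on multicopy pCU1) and SA-K1902 (norA-deleted).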

[6] = molecular target: T1, Quinolone resistance protein NorA (Staphylococcus aureus); assay: Inhibition of NorA in Staphylococcus aureus ATCC 25923 assessed as reduction of ciprofloxacin MIC at 0.78 to 100 ug/mL; procedure, shortened: as §2
Staphylococcus aureus [7] = assay: Antibacterial activity against Staphylococcus aureus 1199B overexpressing NorA and grlA A116E mutant assessed as growth inhibition by microdilution method; type: functional
Procedure, shortened: (§3)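 Broth microdilution MIC per CLSI guidelines for intrinsic antistaphylococcal activity; highest concentration tested 100 μg/mL. SA-1199 is the norA wild-type parent, SA-1199B overexpresses norA and carries GrlA A116E, and SA-K2378 overexpresses norA from multicopy plasmid pCU1 in the norA-deleted SA-K1902 background.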

[8] = molecular target: T1, Quinolone resistance protein NorA (Staphylococcus aureus); assay: Inhibition of wild type NorA in Staphylococcus aureus 1199 assessed as reduction of ciprofloxacin MIC at 0.78 to 100 ug/mL; procedure, shortened: as §2
Staphylococcus aureus [9] = assay: Antibacterial activity against Staphylococcus aureus K2378 overexpressing norA assessed as growth inhibition by microdilution method; type: functional; procedure, shortened: as §3
[10] = molecular target: Quinolone resistance protein NorA (Staphylococcus aureus, UniProt P0A0J7); assay: Inhibition of NorA in Staphylococcus aureus 1199B harboring grlA A116E mutant assessed as inhibition of ethidium bromide efflux measured for 5 mins by fluorometric analysis
Procedure, shortened: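 Fluorometric EtBr efflux assay in SA-1199B (norA overexpressing, GrlA A116E) over a 5 min time course, compared with no-inhibitor control. Increasing inhibitor concentrations were tested, and IC50 was read by inspection of the dose-response plots. Usually run in duplicate.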

[11] = molecular target: T1, Quinolone resistance protein NorA (Staphylococcus aureus); assay: Inhibition of NorA in Staphylococcus aureus K2378 assessed as reduction of ciprofloxacin MIC at 0.78 to 100 ug/mL relative to control; procedure, shortened: as §2
Staphylococcus aureus [12] = assay: Reduction of ethidium bromide MIC in mepA-deficient Staphylococcus aureus K2885 at 0.78 to 100 ug/mL; type: functional, organism-based
Procedure, shortened: (§4)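 The strains are norA-deleted S. aureus carrying pALC2073-mepA (K2886) or the empty pALC2073 vector (K2885). Cloned genes are under a xyl/tetO promoter, induced by 0.05 μg/mL tetracycline, which was present in all experiments with these strains. EtBr MICs were determined by CLSI microdilution, with and without test compound.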

Staphylococcus aureus [13] = assay: Inhibition of MepA in Staphylococcus aureus K2886 assessed as reduction of ethidium bromide MIC at 0.78 to 100 ug/mL; procedure, shortened: as §4
Staphylococcus aureus [14] = assay: Inhibition of MepA in Staphylococcus aureus K2886 assessed as reduction of ethidium bromide MIC at 0.78 ug/mL relative to control
Procedure, shortened: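 Ethidium bromide MIC by CLSI microdilution, alone and combined with test compound. Strain SA-K2886 is norA-deleted and carries pALC2073-mepA, with mepA under a xyl/tetO promoter; 0.05 μg/mL tetracycline was included throughout to induce expression.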

[15] = molecular target: T1, Quinolone resistance protein NorA (Staphylococcus aureus); assay: Inhibition of NorA in Staphylococcus aureus 1199B harboring grlA A116E mutant assessed as reduction of ciprofloxacin MIC at 3.13 ug/mL relative to control; procedure, shortened: as §2
[16] = molecular target: T1, Quinolone resistance protein NorA (Staphylococcus aureus); assay: Inhibition of NorA in Staphylococcus aureus K2378 assessed as reduction of ciprofloxacin MIC at 0.78 ug/mL relative to control; procedure, shortened: as §2

For `CCCOc1ccc(-c2cc(OCCN3C(=O)c4ccccc4C3=O)c3ccccc3n2)cc1`, the inhibition [1] was 8.3%.

`COC(=O)[C@H]1[C@H]2C[C@@H]3c4[nH]c5cc(OC)ccc5c4CCN3C[C@H]2C[C@@H](OC(=O)c2cc(OC)c(OC)c(OC)c2)[C@@H]1OC` [RESERPINE] gave an MIC (Staphylococcus aureus [2]) greater than 100 µg/mL, an MIC (Staphylococcus aureus [3]) greater than 100 µg/mL and an MIC (Staphylococcus aureus [4]) greater than 100 µg/mL. For the same molecule, the Activity (Staphylococcus aureus [5]) was “inactive”, the inhibition [6] was “inactive” and the MIC (Staphylococcus aureus [7]) was greater than 150 µM. The inhibition [8] was “inactive”, the MIC (Staphylococcus aureus [9]) was greater than 100 µg/mL and the IC50 [10] was 9.2 µM. The fold change (FC) [11] was 4.

`CCCOc1ccc(-c2cc(OCC(C)N(C)C)c3ccccc3n2)cc1.Cl` (centres undefined) was tested, and the MIC (Staphylococcus aureus [2]) was greater than 100 µg/mL, the Activity (Staphylococcus aureus [5]) was “inactive” and the inhibition [6] was “inactive”. The MIC (Staphylococcus aureus [7]) was greater than 200 µM, the inhibition [8] was “inactive” and the inhibition [1] was 90.4%. The IC50 [10] was 7.5 µM and the fold change (FC) [11] was 4.

`CCCOc1ccc(-c2cc(OCCN3CCCCCC3)c3ccccc3n2)cc1` was tested, and the MIC (Staphylococcus aureus [2]) was greater than 100 µg/mL, the MIC (Staphylococcus aureus [3]) was greater than 100 µg/mL and the MIC (Staphylococcus aureus [4]) was 50 µg/mL. For the same molecule, the Activity (Staphylococcus aureus [12]) was “inactive”, the Activity (Staphylococcus aureus [5]) was “inactive” and the inhibition (Staphylococcus aureus [13]) was “Active”. The fold change (FC) (Staphylococcus aureus [14]) was 16, the inhibition [6] was “inactive” and the MIC (Staphylococcus aureus [7]) was greater than 200 µM. For the same molecule, the inhibition [8] was “inactive”, the fold change (FC) [15] was 16 and the inhibition [1] was 86%. For the same molecule, the MIC (Staphylococcus aureus [9]) was 50 µg/mL, the IC50 [10] was 6.4 µM and the fold change (FC) [16] was 16. For the same molecule, the fold change (FC) [11] was 16.

`CCCOc1ccc(-c2cc(OC3CCCN(C)C3)c3ccccc3n2)cc1` (centres undefined) was tested, and the MIC (Staphylococcus aureus [2]) was greater than 100 µg/mL, the Activity (Staphylococcus aureus [5]) was “inactive” and the inhibition [6] was “inactive”. The MIC (Staphylococcus aureus [7]) was greater than 200 µM, the inhibition [8] was “inactive” and the inhibition [1] was 88.2%. It also gave an IC50 [10] of 8 µM and a fold change (FC) [11] of 4.

In the case of `CCCOc1ccc(-c2cc(OC(C)CN(C)C)c3ccccc3n2)cc1` (racemic), the MIC (Staphylococcus aureus [7]) is reported as greater than 200 µM, the inhibition [1] is reported as 86.2% and the IC50 [10] is reported as 13.3 µM.

`CCCOc1ccc(-c2cc(OCCN(CC)Cc3ccccc3)c3ccccc3n2)cc1` showed an MIC (Staphylococcus aureus [7]) greater than 200 µM and an inhibition [1] of 72.5%.

For `CCCOc1ccc(-c2cc(OCCN3CCC4(CC3)OCCO4)c3ccccc3n2)cc1`, the MIC (Staphylococcus aureus [2]) was greater than 100 µg/mL, the Activity (Staphylococcus aureus [5]) was “inactive” and the inhibition [6] was “inactive”. The MIC (Staphylococcus aureus [7]) was greater than 200 µM, the inhibition [8] was “inactive” and the inhibition [1] was 80.4%. The IC50 [10] was 8.5 µM and the fold change (FC) [11] was 4.

In the case of `CCCOc1ccc(-c2cc(OCCN(CC)CC)c3ccccc3n2)cc1`, the MIC (Staphylococcus aureus [2]) is reported as greater than 100 µg/mL, the MIC (Staphylococcus aureus [3]) is reported as 100 µg/mL and the MIC (Staphylococcus aureus [4]) is reported as 50 µg/mL. For the same molecule, the Activity (Staphylococcus aureus [5]) was “inactive”, the inhibition [6] was “inactive” and the MIC (Staphylococcus aureus [7]) was greater than 200 µM. For the same molecule, the inhibition [8] was “inactive”, the MIC (Staphylococcus aureus [9]) was 50 µg/mL and the IC50 [10] was 8.9 µM. It also gave a fold change (FC) [11] of 4.

`CCCOc1ccc(-c2cc(OCCN)c3ccccc3n2)cc1` was tested, and the MIC (Staphylococcus aureus [7]) was greater than 310 µM, the inhibition [1] was 96.1% and the IC50 [10] was 9.3 µM.

In the case of `CCCOc1ccc(-c2cc(OCCN3CCN(Cc4ccccc4)CC3)c3ccccc3n2)cc1`, the MIC (Staphylococcus aureus [2]) is reported as greater than 100 µg/mL, the MIC (Staphylococcus aureus [3]) is reported as greater than 100 µg/mL and the MIC (Staphylococcus aureus [4]) is reported as greater than 100 µg/mL. For the same molecule, the Activity (Staphylococcus aureus [12]) was “inactive”, the Activity (Staphylococcus aureus [5]) was “inactive” and the inhibition (Staphylococcus aureus [13]) was “Active”. The inhibition [6] was “inactive”, the MIC (Staphylococcus aureus [7]) was greater than 200 µM and the inhibition [8] was “inactive”. The inhibition [1] was 81.2%, the MIC (Staphylococcus aureus [9]) was greater than 100 µg/mL and the IC50 [10] was 3.8 µM. For the same molecule, the fold change (FC) [11] was 4.

For `CCCOc1ccc(-c2cc(OCCN3CCC(=O)CC3)c3ccccc3n2)cc1`, the MIC (Staphylococcus aureus [7]) was greater than 200 µM and the inhibition [1] was 71.7%.

For `CCCOc1ccc(-c2cc(OCCN(Cc3ccccc3)Cc3ccccc3)c3ccccc3n2)cc1`, the inhibition [1] was 0%.

In the case of `Fc1ccc([C@H]2CCNC[C@@H]2COc2ccc3c(c2)OCO3)cc1`, the inhibition [1] is reported as 85%.

Work on `CCCOc1ccc(-c2cc(OC3CN4CCC3CC4)c3ccccc3n2)cc1` (centres undefined) yielded an MIC (Staphylococcus aureus [7]) greater than 200 µM, an inhibition [1] of 91.3% and an IC50 [10] of 14.8 µM.
